Converted amounts (≈) assume the structure as drawn.
How the values were obtained:
Assay type in all cases: functional
[1] = test system: Globisporangium debaryanum; test: Antifungal activity against Pythium debaryanum assessed as growth inhibition by poisoned food technique; settings: read-out: ED50 (the source's name)
Outline: (§1)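 ED50 from poisoned-food growth inhibition on PDA at 250, 125 and 62.5 μg/mL in medium, with an acetone control. Plates were inoculated with a 5 mm mycelial disc, incubated at 28 °C, and colony diameter was measured in quadruplicate. Percent inhibition was corrected by Abbott's formula, using a correction factor from the 9 cm dish diameter, and ED50 (μg/mL) was derived by probit analysis.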

[2] = test system: Globisporangium debaryanum; test: Antifungal activity against Pythium debaryanum assessed as growth inhibition at 62.5 ug/ml by poisoned food technique
Outline: (§2)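 Poisoned-food assay on PDA. Test material was diluted in acetone and mixed into molten medium at final 250, 125 or 62.5 μg/mL, with 1 mL acetone as control. Plates received a 5 mm mycelial disc from the front of a 2-week-old colony and were incubated at 28 °C until control growth was nearly complete. Colony diameter was measured, giving %I = (C−T)/C×100. Mean ± SD of four replicates.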

[3] = test system: Globisporangium debaryanum; test: Antifungal activity against Pythium debaryanum assessed as growth inhibition at 125 ug/ml by poisoned food technique; outline: as §2
[4] = test system: Globisporangium debaryanum; test: Antifungal activity against Pythium debaryanum assessed as growth inhibition at 250 ug/ml by poisoned food technique; outline: as §2
[5] = test system: Pythium aphanidermatum; test: Antifungal activity against Pythium aphanidermatum assessed as growth inhibition by poisoned food technique; settings: read-out: ED50 (the source's name); outline: as §1
[6] = test system: Pythium aphanidermatum; test: Antifungal activity against Pythium aphanidermatum assessed as growth inhibition at 62.5 ug/ml by poisoned food technique; outline: as §2
[7] = test system: Pythium aphanidermatum; test: Antifungal activity against Pythium aphanidermatum assessed as growth inhibition at 125 ug/ml by poisoned food technique; outline: as §2
[8] = test system: Pythium aphanidermatum; test: Antifungal activity against Pythium aphanidermatum assessed as growth inhibition at 250 ug/ml by poisoned food technique; outline: as §2
[9] = test system: Fusarium udum; test: Antifungal activity against Fusarium udum assessed as growth inhibition by poisoned food technique; settings: read-out: ED50 (the source's name); outline: as §1
[10] = test system: Fusarium udum; test: Antifungal activity against Fusarium udum assessed as growth inhibition at 62.5 ug/ml by poisoned food technique; outline: as §2
[11] = test system: Fusarium udum; test: Antifungal activity against Fusarium udum assessed as growth inhibition at 125 ug/ml by poisoned food technique; outline: as §2
[12] = test system: Fusarium udum; test: Antifungal activity against Fusarium udum assessed as growth inhibition at 250 ug/ml by poisoned food technique; outline: as §2
[13] = test system: Macrophomina phaseolina; test: Antifungal activity against Rhizoctonia bataticola assessed as growth inhibition by poisoned food technique; settings: read-out: ED50 (the source's name); outline: as §1
[14] = test system: Macrophomina phaseolina; test: Antifungal activity against Rhizoctonia bataticola assessed as growth inhibition at 62.5 ug/ml by poisoned food technique; outline: as §2
[15] = test system: Macrophomina phaseolina; test: Antifungal activity against Rhizoctonia bataticola assessed as growth inhibition at 125 ug/ml by poisoned food technique; outline: as §2
[16] = test system: Macrophomina phaseolina; test: Antifungal activity against Rhizoctonia bataticola assessed as growth inhibition at 250 ug/ml by poisoned food technique; outline: as §2
[17] = test system: Rhizoctonia solani; test: Antifungal activity against Rhizoctonia solani assessed as growth inhibition by poisoned food technique; settings: read-out: ED50 (the source's name); outline: as §1
[18] = test system: Rhizoctonia solani; test: Antifungal activity against Rhizoctonia solani assessed as growth inhibition at 62.5 ug/ml by poisoned food technique; outline: as §2
[19] = test system: Rhizoctonia solani; test: Antifungal activity against Rhizoctonia solani assessed as growth inhibition at 125 ug/ml by poisoned food technique; outline: as §2
[20] = test system: Rhizoctonia solani; test: Antifungal activity against Rhizoctonia solani assessed as growth inhibition at 250 ug/ml by poisoned food technique; outline: as §2
[21] = test system: Athelia rolfsii; test: Antifungal activity against Athelia rolfsii assessed as growth inhibition by poisoned food technique; settings: Agroathelia rolfsii; read-out: ED50 (the source's name); outline: as §1
[22] = test system: Athelia rolfsii; test: Antifungal activity against Athelia rolfsii assessed as growth inhibition at 62.5 ug/ml by poisoned food technique; settings: Agroathelia rolfsii; outline: as §2
[23] = test system: Athelia rolfsii; test: Antifungal activity against Athelia rolfsii assessed as growth inhibition at 125 ug/ml by poisoned food technique; settings: Agroathelia rolfsii; outline: as §2
[24] = test system: Athelia rolfsii; test: Antifungal activity against Athelia rolfsii assessed as growth inhibition at 250 ug/ml by poisoned food technique; settings: Agroathelia rolfsii; outline: as §2

Row | SMILES | EC50 [1] [mg/L] | inhibition at 62.5 µg/mL [2] [%] | inhibition at 125 µg/mL [3] [%] | inhibition at 250 µg/mL [4] [%] | EC50 [5] [mg/L] | inhibition at 62.5 µg/mL [6] [%] | inhibition at 125 µg/mL [7] [%] | inhibition at 250 µg/mL [8] [%] | EC50 [9] [mg/L] | inhibition at 62.5 µg/mL [10] [%] | inhibition at 125 µg/mL [11] [%] | inhibition at 250 µg/mL [12] [%] | EC50 [13] [mg/L] | inhibition at 62.5 µg/mL [14] [%] | inhibition at 125 µg/mL [15] [%] | inhibition at 250 µg/mL [16] [%] | EC50 [17] [mg/L] | inhibition at 62.5 µg/mL [18] [%] | inhibition at 125 µg/mL [19] [%] | inhibition at 250 µg/mL [20] [%] | also measured
1 | COc1cc(C)c(C(=O)Oc2cc(C)c(C(=O)O)c(O)c2C)c(O)c1C=O [BAEOMYCESIC ACID] | 144 (≈ 383 µM) | 18.3 | 38.2 | 77.1 | 149 (≈ 398 µM) | 11.4 | 29.3 | 44.4 | 110 (≈ 293 µM) | 33.5 | 47.1 | 57.9 | 150 (≈ 400 µM) | 17.1 | 28.4 | 49.1 | 71.3 (≈ 190 µM) | 33.4 | 61.4 | 81.6 | EC50 [21]: 86.7 mg/L (≈ 231 µM); inhibition at 62.5 µg/mL [22]: 32.2%; inhibition at 125 µg/mL [23]: 44.4%; inhibition at 250 µg/mL [24]: 72.4%
2 | Cc1cc(O)c(C=O)c2c1C(=O)Oc1c(CO)c(O)c3c(c1O2)C(O)OC3=O (stereo not given) [SLAZINIC ACID] | 151 (≈ 388 µM) | 11.9 | 28.1 | 43.5 | 121 (≈ 312 µM) | 11.1 | 25.5 | 61 | 88.2 (≈ 227 µM) | 31 | 50.1 | 67 | 161 (≈ 416 µM) | 9 | 26.8 | 41.2 | 179 (≈ 462 µM) | 22.1 | 30.2 | 45.2 | EC50 [21]: 164 mg/L (≈ 423 µM); inhibition at 62.5 µg/mL [22]: 5.93%; inhibition at 125 µg/mL [23]: 21%; inhibition at 250 µg/mL [24]: 38.2%
3 | CCOC(=O)c1c(C)cc(O)c(C=O)c1O [ETHYL HEMATOMMATE] | 128 (≈ 573 µM) | 15.1 | 26.3 | 56.5 | 133 (≈ 592 µM) | 13.1 | 32.6 | 50.4 | 250 (≈ 1120 µM) | 6.4 | 13.5 | 27.4 | 117 (≈ 523 µM) | 27.4 | 42.8 | 53.4 | 125 (≈ 557 µM) | 15.3 | 33.5 | 55.5 | EC50 [21]: 99 mg/L (≈ 441 µM); inhibition at 62.5 µg/mL [22]: 28.4%; inhibition at 125 µg/mL [23]: 47.5%; inhibition at 250 µg/mL [24]: 61%
4 | COc1cc(C)c(C(=O)O)c(O)c1C | 73.8 (≈ 376 µM) | 33 | 61.4 | 83.8 | 71.1 (≈ 362 µM) | 28.4 | 67.7 | 79.3 | 106 (≈ 541 µM) | 23.7 | 46.5 | 58 | 74.5 (≈ 380 µM) | 39.4 | 56.4 | 68 | 50.6 (≈ 258 µM) | 50 | 70.6 | 82 | EC50 [21]: 116 mg/L (≈ 589 µM); inhibition at 62.5 µg/mL [22]: 28.4%; inhibition at 125 µg/mL [23]: 44.3%; inhibition at 250 µg/mL [24]: 53%
5 | COc1cc(C)c2c(=O)c3c(O)cc(OC)cc3oc2c1 [LICHEXANTHONE] | 149 (≈ 520 µM) | 9.03 | 28.4 | 42 | 174 (≈ 608 µM) | 13 | 23.4 | 42.7 | 151 (≈ 528 µM) | 20.3 | 24.5 | 53.3 | 134 (≈ 467 µM) | 11.4 | 30.3 | 50 | 202 (≈ 707 µM) | 19.6 | 29.4 | 41 | EC50 [21]: 273 mg/L (≈ 955 µM); inhibition at 62.5 µg/mL [22]: 16.7%; inhibition at 125 µg/mL [23]: 23.2%; inhibition at 250 µg/mL [24]: 37.3%
6 | C=C1C(=O)OC(CCCCCCCCCCCCC)C1C(=O)O (racemic) [(+/-)-Protolichesterinic acid] | 16.1 (≈ 49.5 µM) | 78.3 | 90 | 100 | 57.1 (≈ 176 µM) | 44.3 | 72.3 | 80.3 | 55.7 (≈ 172 µM) | 44.3 | 78 | 90.3 | 77.6 (≈ 239 µM) | 28.3 | 50 | 89.3 | 23.1 (≈ 71.2 µM) | 67 | 77 | 83.3 | EC50 [21]: 61.4 mg/L (≈ 189 µM); inhibition at 62.5 µg/mL [22]: 39.3%; inhibition at 125 µg/mL [23]: 72.2%; inhibition at 250 µg/mL [24]: 90%
7 | CCOC(=O)c1c(C)cc(O)cc1O [ORSELLINIC ACID, ETHYL ESTER] | 72.5 (≈ 370 µM) | 28.3 | 61.2 | 91.4 | 86.9 (≈ 443 µM) | 18.5 | 50.4 | 83.3 | 98.2 (≈ 501 µM) | 17.3 | 32.5 | 79.4 | 114 (≈ 580 µM) | 16.4 | 28 | 67.2 | 58.3 (≈ 297 µM) | 44.4 | 68.1 | 90.4 | EC50 [21]: 82.7 mg/L (≈ 421 µM); inhibition at 62.5 µg/mL [22]: 28.3%; inhibition at 125 µg/mL [23]: 50.5%; inhibition at 250 µg/mL [24]: 78%
8 | COC(=O)c1c(C)cc(O)c(C)c1O [ATRARIC ACID] | 57 (≈ 290 µM) | 44 | 72.3 | 89.3 | 81.5 (≈ 415 µM) | 22.3 | 50 | 88.3 | 82.3 (≈ 420 µM) | 26.7 | 50 | 80.5 | 77.2 (≈ 394 µM) | 28.3 | 50.3 | 90.3 | 57.5 (≈ 293 µM) | 46 | 67 | 80.3 | EC50 [21]: 80.2 mg/L (≈ 409 µM); inhibition at 62.5 µg/mL [22]: 33%; inhibition at 125 µg/mL [23]: 50%; inhibition at 250 µg/mL [24]: 74.3%
9 | CC(=O)C1=C(O)C=C2Oc3c(C)c(O)c(C(C)=O)c(O)c3C2(C)C1=O (racemic) [(+/-)-ISOUSNIC ACID] | 71 (≈ 206 µM) | 35.1 | 66.2 | 72.1 | 62.3 (≈ 181 µM) | 46.1 | 53.2 | 75.4 | 70.9 (≈ 206 µM) | 33.4 | 63.3 | 81 | 70.4 (≈ 204 µM) | 29.3 | 69.1 | 87.2 | 64.6 (≈ 188 µM) | 35.2 | 73.1 | 86.4 | EC50 [21]: 69.6 mg/L (≈ 202 µM); inhibition at 62.5 µg/mL [22]: 32.8%; inhibition at 125 µg/mL [23]: 66.1%; inhibition at 250 µg/mL [24]: 84%
10 | COC(=O)c1c(C)cc(OC(=O)c2c(C)cc(O)c(C=O)c2O)c(C)c1O [ATRANORIN] | 44.8 (≈ 120 µM) | 56.3 | 78 | 89.7 | 105 (≈ 280 µM) | 22 | 43 | 60.3 | 50.3 (≈ 134 µM) | 50 | 81.3 | 90 | 58.8 (≈ 157 µM) | 44.3 | 67.7 | 80 | 64.6 (≈ 173 µM) | 40 | 62 | 81.3 | EC50 [21]: 39.7 mg/L (≈ 106 µM); inhibition at 62.5 µg/mL [22]: 67.3%; inhibition at 125 µg/mL [23]: 89.7%; inhibition at 250 µg/mL [24]: 100%
